Screening data (PubChem)
The list is not random: actives were taken first. Their share in the collection is about 2.4%.
Rpn11 inh: blocks the human proteasome subunit Rpn11; O00487; human 26S proteasome, Ub4-pepOG fluorescence polarization; 20S core pre-blocked with epoxomicin; inhibition, % at 20 µM; 0.59% of 360,000 active;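 active = inhibition at 20 µM, scaled to each plate's controls, above about 33%, limit read from the data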
Target sequence (O00487 whole entry, looked up): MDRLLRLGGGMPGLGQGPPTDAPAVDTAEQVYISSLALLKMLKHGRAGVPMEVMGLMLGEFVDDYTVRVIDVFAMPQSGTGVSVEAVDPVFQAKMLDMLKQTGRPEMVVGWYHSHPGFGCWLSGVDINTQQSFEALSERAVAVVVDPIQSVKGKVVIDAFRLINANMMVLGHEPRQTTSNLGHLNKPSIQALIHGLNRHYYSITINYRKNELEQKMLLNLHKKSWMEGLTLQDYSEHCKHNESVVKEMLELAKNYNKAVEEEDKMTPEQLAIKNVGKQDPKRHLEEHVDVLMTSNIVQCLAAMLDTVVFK
Tb MetRS inh: blocks T. brucei methionyl-tRNA synthetase activity; purified T. brucei MetRS, ATP depletion, Kinase-Glo luminescence; inhibition, % at 11.9 µM; 0.4% of 360,000 active;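 active = inhibition above a per-plate cutoff of the control wells' mean inhibition plus 3 SD, cut at about 5.5% in these data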;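 note: 0% = DMSO wells median and 100% = median of wells with control inhibitor compound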
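Test system: purified T. brucei MetRS enzyme. Also added: ATP, methionine and E. coli bulk tRNA substrates. Compound: 11.9 µM single point. Schedule: 15 min enzyme-compound preincubation, 2 h reaction, 10 min detection, 25 °C. Signal: luciferase luminescence of residual ATP, Kinase-Glo. Evaluation: percent inhibition versus plate control medians. Controls: DMSO wells, low control.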
HNF4A DNA FP: change in binding of human HNF4 alpha to DNA; P41235; HNF4a-FITC DNA binding, fluorescence polarization, 1 h; activity change, % at 10 µM; 0.3% of 360,000 active; in the data active = activity change above about 30%, passing the limit was not always enough
CSN deneddyl inh: CSN deneddylation inhibition. Q92905. AID 651999. inhibition, % at 12.5 µM. 0.38% of 360,000 active. Purified CSN, SCF-Nedd8-OG deneddylation, fluorescence polarization;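 active = pattern-corrected inhibition above about 35%, with an unprinted fluorescence ratio check between 0.5 and 1.5, limit read from the data, passing the limit was not always enough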;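 note: 0% = enzyme with substrate and 100% = substrate without enzyme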
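Assay system: Purified human Csn5 enzyme expressed in HEK293T cells | Amount: Enzyme 0.24 nM | Measured by: Fluorescence polarization readout | Medium: Tris/NaCl/DTT buffer, pH 7.5 | Compound dosing: One concentration, 12.5 µM, 0.25% DMSO | Times: 90 min incubation of compound, enzyme and substrate at room temperature | Control set: no-enzyme wells high, enzyme-with-substrate wells low | Read-out: % inhibition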
Neddyl block: cullin neddylation inhibition. P61081+Q13564. TR-FRET cullin neddylation, biochemical. inhibition, % at 25 µM. 0.58% of 360,000 active. AID 651699; in the data active = inhibition above about 36%
PREPL inhibitor: human PREPL enzyme inhibition | Q4J6C6 | recombinant PREPL, fluorescence polarization activity-based probe | inhibition, % at 5.96 µM | 0.68% of 320,000 active | AID 2751; in the data active = inhibition above about 43%;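 note: 0% = enzyme with DMSO and 100% = wells lacking enzyme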
Numbers without * were called inactive; . = not tested or not shown; + = active, no number; ! = not confirmed by another sample.

SMILES	Rpn11 inh	Tb MetRS inh	HNF4A DNA FP	CSN deneddyl inh	Neddyl block	PREPL inhibitor
O=C(c1cc2c(s1)CCCC2)n1cccn1	8	0	-6	-1	-203	68*
COc1cccc(OCc2cc(C(=O)N3CCN(c4ccccc4OC)CC3)no2)c1	-3	0	2	-2	-7	10
CC1CCN(C(=O)c2cc(S(=O)(=O)N3CCCCC3)c[nH]2)CC1	-14	0	3	-4	-12	1
O=C1NC[C@@H](Cc2cccc3ccccc23)N(CCc2cccc(F)c2)C1=O	.	-1	4	54*	-6	.
CN1C[C@@H]2[C@@H]3C(=O)N(C)C(=O)[C@@H]3[C@](Cc3ccccc3)(C1=O)N2C(=O)c1ccc(Cl)cc1	10	0	8	2	1	.
O=c1oc2c(O)c(O)cc3c(=O)oc4c(O)c(O)cc1c4c23	39	0	-91	55	1	54*
N#Cc1ccncc1S(=O)c1ccc(Cl)cc1 (centres undefined)	-9	0	2	2	-3	12
c1nc(NC2CCCCCC2)c2[nH]cnc2n1	1	1	1	-1	6	-8
CSC1=C(C#N)C(c2ccncc2)C(C(=O)Nc2ccccc2)=C(C)N1 (centres undefined)	-4	0	-2	93*	6	-9
COc1cc2c(-c3ccc(O)cc3)nc3c(c(C)nn3-c3ccccc3)c2cc1OC	5	0	160*	1	.	-8
COc1ccc(N=Cc2c(O)ccc3ccccc23)cc1	.	-1	72*	51*	-25	7
O=C(N1CCCCC1)C1(c2ccccc2)CCCCC1	-1	0	-1	37*	7	4
CC(=O)Nc1ccc2c(c1)C(=O)N(c1ccc(C)cc1)C2=O	-1	-1	-1	7	-81	5
O=C(NN=C1CCCCCC1)c1cc2ccccc2cc1O	6	1	-6	-1	.	10
Oc1ccc(C2CNCCc3c2cc(O)c(O)c3Cl)cc1 (centres undefined)	0	0	-3	-7	50*!	1
CC(C)(C)Cc1c(-c2ccc(F)cc2)nc2ccc(Cl)cn12	1	0	6	-1	2	.
O=C(Nc1c(Cl)cccc1Cl)Oc1cccc2cccnc12	51*	0	1	0	.	.
COc1cc(C2C(C(=O)/C=C/c3ccccc3)=C(O)C(=O)N2c2ccccn2)ccc1O (centres undefined)	.	-1	40*	66	-38	35
N=C1/C(=C\c2ccc(OC(=O)c3ccco3)cc2)C(=O)N=C2SC=NN12	0	-1	3	-5	-21	.
CC(Oc1ccccc1Cl)C(=O)N(Cc1ccco1)C1CCS(=O)(=O)C1 (centres undefined)	5	0	31*	7	-7	5
CN1Cc2c(N3CCOCC3)nc3sc(C#N)c(N)c3c2CC1(C)C	3	4	3	-1	.	12
CCc1nc2ccccc2c(C(=O)OCC(=O)N(CCOC)c2c(N)n(Cc3ccccc3)c(=O)[nH]c2=O)c1C	4	0	-1	+	1	.
C#CCOCCOCCOCCNc1nc(N2CCN(C(=O)CCCCCCCCCCNC(=O)[C@@H](CCSC)n3cc(CCO)nn3)CC2)nc(N2CCN(C(=O)CCCCCCCCCCNC(=O)[C@H](CCCN=C(N)N)n3cc(C[C@@H](C)CC)nn3)CC2)n1	118*	0	257	131*	-5	37
CCOC(=O)C1CCN(C(c2cc3ccc(C)c(C)c3[nH]c2=O)c2nnnn2C2CCCCC2)CC1 (centres undefined)	31*	0	16	3	-26	-6
CCOc1cc(-c2cc(-c3ccc(C)cc3)nc(N)c2C#N)ccc1O	34	-1	4	9	-7	33
SMILES	Rpn11 inh	Tb MetRS inh	HNF4A DNA FP	CSN deneddyl inh	Neddyl block	PREPL inhibitor
CCCc1cn(CC(C)n2c(=O)c3ccccc3n2Cc2cc(C(C)C)no2)nn1 (centres undefined)	.	0	-5	-3	.	.
[O-]/C(=C(\C(=S)Nc1ccccc1F)[n+]1ccccc1)c1ccc(OC(F)F)cc1	-2	0	75*	6	1	21
CCOc1ccc(CNc2ccc(N3CCCC3)cc2)cc1	0	-1	1	5	13	44*
O=C(N/N=C/c1ccncc1)c1cccc(NC(=O)c2ccccc2Cl)c1	-7	0	1	-2	-14	-14
N#C/C(=C(/O)c1cccs1)c1nc2ccccc2[nH]1	7	0	12	4	.	77*
c1ccc(-n2cnc3cc(NCc4ccccn4)ccc32)cc1	12	0	-2	-2	14	55*
COc1ccccc1N/C=C/c1onc(C)c1[N+](=O)[O-]	33	0	69*	20	-37	5
O=c1[nH]c(O)c(/C=C2\C=Nc3ccc(Br)cc32)[nH]1	-3	2	-1	-2	-13	40
O=C1/C(=C/c2cccc([N+](=O)[O-])c2)Oc2cc(O)ccc21	11	-1	2	1	-29	6
ON=C1c2ccccc2-c2cc(Br)ccc21	3	0	-3	3	-11	.
COCCn1c(=NC(=O)c2sc3ccccc3c2Cl)sc2cc(S(N)(=O)=O)ccc21	-2	-2	3	11	-118	-11
Cc1occc1C(=O)Nc1nnc(C(F)(F)F)s1	-1	-1	2	0	-2	14
COC1=CC(=O)C[C@@H](C)[C@]12Oc1c(Cl)c(OC)cc(OC)c1C2=O	3	0	6	2	46*	-13
CC(C)n1cnc2c(Nc3ccc(F)c(Cl)c3)nc(NCCO)nc21	-8	0	-13	-2	-10	20
COc1ccccc1NC(=O)COC(=O)c1ccc(N2CCCC2=O)cc1	6	0	-2	-2	4	26
CCS(=O)(=O)Nc1cccc(-c2cn3c(n2)SCC3)c1	0	0	-4	6	10	-4
COc1cccc(-c2nn(-c3ccccc3)cc2CNC(C)Cn2cncn2)c1 (centres undefined)	-4	-1	1	38*	0	-7
COC(=O)c1cnc(Nc2nc(C(N)Cc3ccccc3)cs2)nc1C(F)(F)F (centres undefined)	-10	0	3	-4	3	.
Cc1cccc(-n2nc3c(c2NC(=O)c2ccco2)CSC3)c1C	28	0	-20	36*	-7	-7
Cc1cccc(C(=O)O)c1NC(=O)Cc1cccc2ccccc12	-2	0	-4	6	15	-8
CC(=O)N1c2ccccc2S(=O)(=O)c2c1ccc1ccccc21	-5	0	4	4	-2	.
COc1ccc2nc(C)cc(SCC(=O)N/N=C/c3ccccc3)c2c1	-8	1	-1	9	8	-3
Cc1ccc(C(=O)Nc2cccc(-c3cn4ccccc4n3)c2)cc1	0	0	-1	35*	10	7
O=C(O)C(Cc1ccccc1)N1C(=O)/C(=C/c2cccs2)SC1=S (centres undefined)	2	1	-2	7	-14	.
Cc1ccccc1-c1cc2c(c3c1ccn3C)C1CCC2O1 (centres undefined)	-3	-1	-4	1	24	.
Cc1ccc(Nc2nc(-c3ccccc3)c(CC(=O)O)s2)cc1	18	0	0	-5	20	58*
